Marks after values point to notes of the source that are not given here.
Key:
CYP3A4 = CYP3A4 (Homo sapiens, UniProt P08684); experiment: In vitro metabolism studies; format: in vitro ADME
[1] = system: patients with advanced malignancies; experiment: Safety and tolerability, phase 1/2 study INCB 54329-101; format: in vivo; conditions: for TRAEs (any): all treatment groups; for TRAE thrombocytopenia: incl. platelet counts decreased
[2] = Plasma pharmacokinetics, study INCB 54329-101; format: in vivo, human
Method in brief: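 Plasma PK used noncompartmental analysis in patients given ≥1 dose with ≥1 PK sample. Oral dosing was 15–30 mg QD or 15–25 mg BID, continuous or intermittent; the first 3 patients also received a single 5-mg PK dose at day 0. Steady-state oral clearance (CLss/F) and terminal half-life are reported as mean with SD.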

advanced malignancies [3] = experiment: Objective response assessment, study INCB 54329-101; format: in vivo, human
Method in brief: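 Open-label phase 1/2 monotherapy study in adults (≥18 y) with relapsed/refractory advanced malignancies and ECOG ≤1. Oral dosing was 15–30 mg QD or 15–25 mg BID, continuous or intermittent (5/2, 4/3, 7/7 days on/off), in 21-day cycles. Part 2 used intrapatient titration from 20 mg BID. Response was assessed with malignancy-specific criteria in patients with ≥1 dose, measurable/evaluable baseline disease and ≥1 post-baseline assessment.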

CYP2C19 = CYP2C19 (Homo sapiens, UniProt P33261); experiment: In vitro metabolism studies; format: in vitro ADME
Sequence of CYP2C19 (P33261 whole entry): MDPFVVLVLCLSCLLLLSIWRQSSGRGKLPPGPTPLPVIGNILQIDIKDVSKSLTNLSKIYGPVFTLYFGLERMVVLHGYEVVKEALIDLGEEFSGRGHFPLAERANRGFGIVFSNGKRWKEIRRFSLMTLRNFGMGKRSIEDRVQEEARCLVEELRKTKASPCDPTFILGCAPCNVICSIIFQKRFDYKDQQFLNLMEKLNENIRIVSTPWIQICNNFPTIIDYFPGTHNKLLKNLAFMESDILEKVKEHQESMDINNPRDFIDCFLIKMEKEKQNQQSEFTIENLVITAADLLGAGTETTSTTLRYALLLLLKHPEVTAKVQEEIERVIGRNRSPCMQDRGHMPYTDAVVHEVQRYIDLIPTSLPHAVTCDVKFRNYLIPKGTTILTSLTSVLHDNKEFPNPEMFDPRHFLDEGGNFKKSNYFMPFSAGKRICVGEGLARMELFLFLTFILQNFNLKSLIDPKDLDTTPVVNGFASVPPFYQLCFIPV

[4] = system: patients with advanced malignancies; experiment: Safety and tolerability, phase 1/2 study INCB 57643-101; format: in vivo; conditions: for TRAEs (any): all treatment groups; for TRAE thrombocytopenia: incl. platelet counts decreased
advanced malignancies [5] = experiment: Objective response assessment, study INCB 57643-101; format: in vivo, human; conditions: for reduction in spleen size by manual palpation: one MF patient
Method in brief: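 Open-label phase 1/2 study in adults (≥18 y) with relapsed/refractory advanced malignancies. Oral dosing was 8–16 mg QD, continuous, as monotherapy (escalation; expansion at 12 mg QD) or from 8 mg QD combined with standard-of-care agents, in 21- or 28-day cycles. Response was assessed with malignancy-specific criteria in patients with ≥1 dose, measurable/evaluable baseline disease and ≥1 post-baseline assessment.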

[6] = Plasma pharmacokinetics, study INCB 57643-101; format: in vivo, human; conditions: for half-life: human, plasma
Method in brief: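 Plasma PK used noncompartmental analysis in patients given ≥1 dose with ≥1 PK sample, dosed orally at 8, 12 or 16 mg QD continuously. Steady-state oral clearance (CLss/F) and terminal half-life are reported as mean with SD.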

[7] = Effect of a high-fat meal on PK of INCB057643; format: in vivo, human
Method in brief: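 Steady-state plasma PK was compared within 12 patients, each dosed orally once daily in the fasted state and with a high-fat meal. Parameters (Tmax, Cmax, AUCtau) came from noncompartmental analysis. The fed/fasted ratio of geometric means is reported with its 90% CI.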

[8] = system: coagulation factor VII (Factor VII); experiment: Olink multiplex proximity extension assay of patient plasma; format: in vivo, human; conditions: cycle 1 day 8
Method in brief: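 Plasma from 80 patients dosed orally at 8, 12 or 16 mg QD was collected at baseline (cycle 1 day 1) and on treatment (cycle 1 day 8, cycle 2 day 1, cycle 4 day 1). About 1,012 proteins were profiled by multiplex proximity extension assay. Factor VII is expressed as fold-change versus baseline.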

[9] = system: patients with advanced solid tumors; conditions: 36 patients with advanced solid tumors; cited from earlier work
[10] = Part 2 TGA, 12 mg QD, 86 patients
[11] = Part 3, 8 mg QD in combination with SOC agents, 13 patients

Sequence of CYP3A4 (P08684 whole entry): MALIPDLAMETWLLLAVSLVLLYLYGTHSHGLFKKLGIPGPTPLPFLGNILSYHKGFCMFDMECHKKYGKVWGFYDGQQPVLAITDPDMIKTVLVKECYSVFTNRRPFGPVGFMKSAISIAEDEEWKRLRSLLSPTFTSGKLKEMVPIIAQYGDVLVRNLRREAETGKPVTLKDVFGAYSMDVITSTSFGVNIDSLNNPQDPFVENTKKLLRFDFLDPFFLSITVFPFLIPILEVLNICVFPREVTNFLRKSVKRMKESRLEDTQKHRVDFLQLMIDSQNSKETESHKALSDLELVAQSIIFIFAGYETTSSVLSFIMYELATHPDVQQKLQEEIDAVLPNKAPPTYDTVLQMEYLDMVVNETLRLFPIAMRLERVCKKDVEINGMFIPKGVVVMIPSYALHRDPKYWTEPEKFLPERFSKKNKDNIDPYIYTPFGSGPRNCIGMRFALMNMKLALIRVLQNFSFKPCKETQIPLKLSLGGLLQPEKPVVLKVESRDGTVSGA

Structure (SMILES): Cc1noc(C)c1-c1ccc2[nH]c(=O)n3c2c1OC[C@@H]3c1ccccn1 [INCB054329]
- metabolism by CYP3A4 (CYP3A4): metabolized
- patients with ≥1 any grade TRAE ([1]; 69 enrolled patients): 78%
- MTD per protocol ([1]; Part 1 TGA): not reached
- DLTs ([1]; Part 1 TGA, both grade 4 thrombocytopenia at 30 mg QD and 22.5 mg BID): 2 DLTs
- DLTs ([1]; Part 1 TGB, 20 mg BID): No DLTs
- TRAEs leading to dose interruptions ([1]; Part 1 TGB, due to grade 3 hyperglycemia): 2 patients
- tolerability of the 20 mg BID starting dose ([1]; Part 2 dose titration): not tolerated
- patients requiring dose interruption due to TRAEs ([1]; Part 2 dose titration, 20 mg BID start, 11 patients): 45%
- incidence of TRAE anemia ([1]; any grade): 10%
- incidence of TRAE decreased appetite ([1]; any grade): 26%
- incidence of TRAE fatigue ([1]; any grade): 29%
- incidence of TRAE nausea ([1]; any grade): 35%
- incidence of TRAE thrombocytopenia ([1]; any grade): 33%
- incidence of TRAE vomiting ([1]; any grade): 10%
- TRAEs (any) ([1]; any grade, n = 69): 54 (78) n (%)
- TRAE anemia ([1]; any grade, n = 69): 7 (10) n (%)
- TRAE decreased appetite ([1]; any grade, n = 69): 18 (26) n (%)
- TRAE diarrhea ([1]; any grade, n = 69): 12 (17) n (%)
- TRAE dysgeusia ([1]; any grade, n = 69): 9 (13) n (%)
- TRAE fatigue ([1]; any grade, n = 69): 20 (29) n (%)
- TRAE hyperglycemia ([1]; any grade, n = 69): 3 (4)^c n (%)
- TRAE nausea ([1]; any grade, n = 69): 24 (35) n (%)
- TRAE vomiting ([1]; any grade, n = 69): 7 (10) n (%)
- TRAE thrombocytopenia ([1]; any grade, n = 69): 23 (33) n (%)
- incidence of TRAE AST increased ([1]; grade ≥3): 4%
- incidence of TRAE anemia ([1]; grade ≥3): 6%
- incidence of TRAE hyperglycemia ([1]; grade ≥3): 3%
- incidence of TRAE neutropenia ([1]; grade ≥3): 6%
- TRAEs (any) ([1]; grade ≥3, n = 69): 16 (23) n (%)
- TRAE anemia ([1]; grade ≥3, n = 69): 4 (6) n (%)
- TRAE decreased appetite ([1]; grade ≥3, n = 69): 0 (0) n (%)
- TRAE diarrhea ([1]; grade ≥3, n = 69): 0 (0) n (%)
- TRAE dysgeusia ([1]; grade ≥3, n = 69): 0 (0) n (%)
- TRAE fatigue ([1]; grade ≥3, n = 69): 0 (0) n (%)
- TRAE hyperglycemia ([1]; grade ≥3, n = 69): 2 (3) n (%)
- TRAE nausea ([1]; grade ≥3, n = 69): 1 (1) n (%)
- TRAE vomiting ([1]; grade ≥3, n = 69): 1 (1) n (%)
- TRAE thrombocytopenia ([1]; grade ≥3, n = 69): 9 (13) n (%)
- deaths deemed treatment-related ([1]; in vivo): none
- discontinuation, primary reason adverse event ([1]; n = 69): 2 (3) n (%)
- discontinuation, primary reason death ([1]; n = 69): 1 (1) n (%)
- TRAEs leading to dose interruptions ([1]; overall): 29%
- TRAEs leading to dose reductions ([1]; overall): 7%
- dose interruptions due to thrombocytopenia ([1]; overall): 17%
- patients who discontinued treatment due to TRAEs ([1]; overall): 4%
- serious TRAE anemia ([1]; overall): 2 patients
- serious TRAE thrombocytopenia ([1]; overall): 4 patients
- patients experiencing serious TRAEs ([1]; overall, n = 69): 7 patients
- half-life ([2]; as summarised in discussion): < 5 h
- oral clearance CLss/F, mean [SD] ([2]; overall, oral dosing, patients): 95.5 [135] L/h
- terminal elimination half-life t1/2, mean [SD] ([2]; overall, oral dosing, patients): 2.24 [2.03] hours
- confirmed clinical response (advanced malignancies [3]; 69 patients): none and no confirmed clinical responses
- patients with stable disease as best response (advanced malignancies [3]; all with solid tumors): Twenty-one
- patients who maintained SD for ≥6 months (advanced malignancies [3]; in vivo): 4 patients
- discontinuation, primary reason disease progression (advanced malignancies [3]; n = 69): 53 (77) n (%)
- metabolism by CYP2C19 (CYP2C19): metabolized

Structure (SMILES): CN1C(=O)C(C)(C)Oc2c(-c3cn(C)c(=O)c4[nH]ccc34)cc(S(C)(=O)=O)cc21 [INCB057643]
- patients requiring dose interruptions and/or reductions due to AEs ([4]; 16 mg QD cohort, cycles 1 and 2): 50%
- patients with ≥1 any grade TRAE ([4]; 134 enrolled patients): 86%
- tolerability of the 16 mg QD dose ([4]; Part 1 TGA): not tolerated
- DLTs ([4]; Part 1 TGA, grade 3 increased INR, 16 mg QD cohort of 8 patients): 1 DLT
- TRAEs leading to dose interruptions ([4]; Part 2 TGA, 12 mg QD): 35%
- TRAEs leading to dose reductions ([4]; Part 2 TGA, 12 mg QD): 11%
- patients with a grade 3/4 TRAE [4, 10]: 36%
- patients with a serious TRAE [4, 10]: 13%
- patients with a grade 3/4 TRAE ([4]; Part 2 TGB, 12 mg QD, 5 patients): 40%
- patients requiring dose interruption ([4]; Part 2 TGB, 12 mg QD, febrile neutropenia and thrombocytopenia): 20%
- TRAEs leading to dose interruptions [4, 11]: 6 patients
- TRAEs leading to dose reductions [4, 11]: 4 patients
- incidence of TRAE anemia ([4]; any grade): 14%
- incidence of TRAE decreased appetite ([4]; any grade): 22%
- incidence of TRAE diarrhea ([4]; any grade): 16%
- incidence of TRAE dysgeusia ([4]; any grade): 16%
- incidence of TRAE fatigue ([4]; any grade): 30%
- incidence of TRAE hyperglycemia ([4]; any grade): 13%
- incidence of TRAE nausea ([4]; any grade): 30%
- incidence of TRAE thrombocytopenia ([4]; any grade): 32%
- incidence of TRAE vomiting ([4]; any grade): 16%
- patients with treatment-related INR increased events ([4]; any grade): Seven
- TRAEs (any) ([4]; any grade, n = 134): 115 (86) n (%)
- TRAE anemia ([4]; any grade, n = 134): 19 (14) n (%)
- TRAE decreased appetite ([4]; any grade, n = 134): 30 (22) n (%)
- TRAE diarrhea ([4]; any grade, n = 134): 21 (16) n (%)
- TRAE dysgeusia ([4]; any grade, n = 134): 22 (16) n (%)
- TRAE fatigue ([4]; any grade, n = 134): 40 (30) n (%)
- TRAE hyperglycemia ([4]; any grade, n = 134): 18 (13) n (%)
- TRAE nausea ([4]; any grade, n = 134): 40 (30) n (%)
- TRAE vomiting ([4]; any grade, n = 134): 21 (16) n (%)
- TRAE thrombocytopenia ([4]; any grade, n = 134): 43 (32) n (%)
- MTD per protocol definition ([4]; at 16 mg QD): not reached
- incidence of TRAE INR increased ([4]; grade ≥3): 2%
- incidence of TRAE anemia ([4]; grade ≥3): 10%
- incidence of TRAE dehydration ([4]; grade ≥3): 2%
- incidence of TRAE diarrhea ([4]; grade ≥3): 2%
- incidence of TRAE hyperglycemia ([4]; grade ≥3): 3%
- incidence of TRAE hyponatremia ([4]; grade ≥3): 2%
- incidence of TRAE nausea ([4]; grade ≥3): 2%
- incidence of TRAE syncope ([4]; grade ≥3): 2%
- incidence of TRAE vomiting ([4]; grade ≥3): 2%
- TRAEs (any) ([4]; grade ≥3, n = 134): 48 (36) n (%)
- TRAE anemia ([4]; grade ≥3, n = 134): 14 (10) n (%)
- TRAE decreased appetite ([4]; grade ≥3, n = 134): 0 (0) n (%)
- TRAE diarrhea ([4]; grade ≥3, n = 134): 2 (2) n (%)
- TRAE dysgeusia ([4]; grade ≥3, n = 134): 0 (0) n (%)
- TRAE fatigue ([4]; grade ≥3, n = 134): 1 (1) n (%)
- TRAE hyperglycemia ([4]; grade ≥3, n = 134): 4 (3) n (%)
- TRAE nausea ([4]; grade ≥3, n = 134): 2 (2) n (%)
- TRAE vomiting ([4]; grade ≥3, n = 134): 2 (2) n (%)
- TRAE thrombocytopenia ([4]; grade ≥3, n = 134): 24 (18) n (%)
- deaths deemed related to treatment ([4]; human, in vivo): 2 deaths
- deaths during the study ([4]; human, in vivo): 17 deaths
- discontinuation, primary reason adverse event ([4]; n = 134): 20 (15) n (%)
- discontinuation, primary reason death ([4]; n = 134): 9 (7) n (%)
- patients requiring dose reductions ([4]; overall): 11%
- patients who discontinued treatment due to TRAEs ([4]; overall): 11%
- patients with objective responses (advanced malignancies [5]; 134 patients): 6 patients
- patients who maintained SD for ≥6 months (advanced malignancies [5]; all with solid tumors): 6 patients
- duration of complete response (advanced malignancies [5]; follicular lymphoma patient, 8 mg QD, ongoing at data cutoff): > 2 years
- patients with SD as best response (advanced malignancies [5]; in vivo): Twenty-seven
- patients with progressive disease as best response (advanced malignancies [5]; in vivo): Forty-one
- discontinuation, primary reason disease progression (advanced malignancies [5]; n = 134): 76 (57) n (%)
- reduction in spleen size by manual palpation (advanced malignancies [5]; 8 mg QD + ruxolitinib): 77%
- reduction in spleen size by manual palpation (advanced malignancies [5]; 12 mg QD monotherapy): 92.5%
- half-life ([6]; oral): ~10 h
- half-life ([6]; po): 11.1 h
- oral clearance CLss/F, mean [SD] ([6]; overall, oral dosing, patients): 11.1 [4.97] L/h
- fed vs. fasted geometric mean ratio of Cmax ([7]; 90% CI 0.78–1.01): 0.89
- fed vs. fasted geometric mean ratio of AUCtau ([7]; 90% CI 0.99–1.29): 1.13
- increase of geometric mean AUCtau by high-fat meal ([7]; fed vs fasted): 13%
- lowering of geometric mean Cmax by high-fat meal ([7]; fed vs fasted): 11%
- Factor VII mean [SEM] fold decrease vs. baseline ([8]; 8 mg): −0.32 [0.10]
- Factor VII mean [SEM] fold decrease vs. baseline ([8]; 12 mg): −0.53 [0.14]
- Factor VII mean [SEM] fold decrease vs. baseline ([8]; 16 mg): −0.53 [0.33]

Structure (SMILES): Cc1noc(C)c1-c1cnc2c(-c3ccc(C(=O)O)cc3)cn([C@@H](C)c3ccccn3)c2c1 [PLX51107]
- INR increase, patients [9]: 17%
